In ChEMBL document CHEMBL3351406, “Synthesis and biological evaluation of the [d-MeAla(11)]-epimer of coibamide A” (Bioorg Med Chem Lett, 2015):
Where a SMILES comes first, the peptide text is derived from it. Bridges are numbered along the chain shown (N, C = ends). [ ]: non-standard residue; d: D form. The star is where a group is joined. NMe2Val = CC(C)[C@@H](C(=O)*)N(C)C; NMeI = CC[C@H](C)[C@H](NC)C(=O)O; NMeT = CN[C@H](C(=O)O)[C@@H](C)O; NMeL = CN[C@@H](CC(C)C)C(=O)O; Hiv = CC(C)[C@H](O)C(=O)O; NMeS = CN[C@@H](CO)C(=O)O; NMeA = CN[C@@H](C)C(=O)O; dNMeA = CN[C@H](C)C(=O)O

Experiments:
Format in all cases: functional, cell-based
SF-295 = experiment: Cytotoxicity against human SF295 cells assessed as growth inhibition after 72 hrs by MTT assay; settings: SF-295, 72 h
How it was run: (§1)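 Media: PC-3 in DMEM with 10% FBS, 2 mM L-glutamine and penicillin/streptomycin; SF-295, MDA-MB-231 and H292 in RPMI-1640 with 10% FBS, 2 mM L-glutamine, 1 mM pyruvate and penicillin/streptomycin. Cells were seeded at 3,000 per well 16 h before adding compound or DMSO vehicle, then kept 72 h at 5% CO2. Viability was measured by MTT, normalised to vehicle-treated cells as 100%.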

NCI-H292 = experiment: Cytotoxicity against human NCI-H292 cells assessed as growth inhibition after 72 hrs by MTT assay; settings: NCI-H292, 72 h; how it was run: as §1
[1] = Cytotoxicity against human HCT116 cells assessed as growth inhibition after 72 hrs by MTS assay; settings: HCT-116, 72 h
How it was run: (§2)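 Seeding per well: A549 500 cells (DMEM), HCT-116 5000 (McCoy's 5A), MCF-7 5000 (EMEM), B16 2000 (DMEM). All media had 10% FBS; cells kept at 37 °C, 5% CO2. Cells settled 6 h, then received compounds pre-diluted 250-fold from DMSO into medium, and were exposed 72 h. Wells were washed with phenol-red-free medium, given MTS for 40 min, and read at 490 nm absorbance.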

[2] = Cytotoxicity against human PC3 cells assessed as growth inhibition after 72 hrs by MTT assay; settings: PC-3, 72 h; how it was run: as §1
MDA-MB-231 = experiment: Cytotoxicity against human MDA-MB-231 cells assessed as growth inhibition after 72 hrs by MTT assay; settings: MDA-MB-231, 72 h; how it was run: as §1
A549 = experiment: Cytotoxicity against human A549 cells assessed as growth inhibition after 72 hrs by MTS assay; settings: A549, 72 h; how it was run: as §2
B16 = experiment: Cytotoxicity against mouse B16 cells assessed as growth inhibition after 72 hrs by MTS assay; settings: B16, 72 h; how it was run: as §2
MCF7 = experiment: Cytotoxicity against human MCF7 cells assessed as growth inhibition after 72 hrs by MTS assay; settings: MCF7, 72 h; how it was run: as §2

| Structure (SMILES) | IC50 (SF-295) | IC50 (NCI-H292) | IC50 [1] | IC50 [2] | IC50 (MDA-MB-231) | IC50 (A549) | IC50 (B16) | IC50 (MCF7) |
| --- | --- | --- | --- | --- | --- | --- | --- | --- |
| CC[C@H](C)[C@H]1C(=O)N[C@@H](C)C(=O)N(C)[C@@H](CC(C)C)C(=O)N[C@@H](Cc2ccc(OC)cc2)C(=O)N(C)[C@H](C)C(=O)O[C@H](C)[C@H](N(C)C(=O)[C@H](CC(C)C)N(C)C(=O)[C@H](COC)N(C)C(=O)[C@@H](OC(=O)[C@H](C(C)C)N(C)C)C(C)C)C(=O)N(C)[C@@H](COC)C(=O)N1C (NMe2Val-[Hiv][NMeS](Me)[NMeL][NMeT][NMeS](Me)[NMeI]A[NMeL]Y(Me)[dNMeA]; ester 4-C) | 816 nM | 610 nM | 44.6 nM | 424 nM | 545 nM | 19 nM | 54.4 nM | 48.6 nM |
| CC[C@H](C)[C@H]1C(=O)N[C@@H](C)C(=O)N(C)[C@@H](CC(C)C)C(=O)N[C@@H](Cc2ccc(OC)cc2)C(=O)N(C)[C@@H](C)C(=O)O[C@H](C)[C@H](N(C)C(=O)[C@H](CC(C)C)N(C)C(=O)[C@H](COC)N(C)C(=O)[C@@H](OC(=O)[C@H](C(C)C)N(C)C)C(C)C)C(=O)N(C)[C@@H](COC)C(=O)N1C (NMe2Val-[Hiv][NMeS](Me)[NMeL][NMeT][NMeS](Me)[NMeI]A[NMeL]Y(Me)[NMeA]; ester 4-C) | 219 nM | 124 nM | – | 80 nM | 66 nM | – | – | – |
